According to ChEMBL document CHEMBL1123507, “Antipicornavirus activity of substituted phenoxybenzenes and phenoxypyridines” (J Med Chem, 1986):
In brackets after ≈: the same amount, converted by molar mass.

Experiments:
HeLa = assay: Cytotoxicity concentration in HeLa cells; assay type: cell-based; conditions: human
How it was run: (§1)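 HeLa monolayers were seeded at (1.0-1.3) × 10^5 cells/well, grown 24 h at 36 °C in 5% CO2 to 60–75% cover, then refed with maintenance medium (1-2% heat-inactivated FCS) containing two-fold serial compound dilutions made from a 200 μg/mL stock in Me2SO/medium, with final Me2SO ≤0.1%. Cells were challenged with 10-100 TCID50 virus, and CPE was read microscopically at 48 and 72 h. MIC50 was the lowest concentration giving ≥50% CPE reduction versus virus control. Cytotoxicity was the lowest concentration causing cell death, a growth change or a morphology change in uninfected cultures.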

Enterovirus [1] = assay: Lowest concentration to reduce viral effect by 50% or more against Rhinovirus (RV)-2; assay type: functional; how it was run: as §1
Coxsackievirus [2] = assay: Lowest concentration to reduce viral effect by 50% or more against coxsackie virus A21; assay type: functional; how it was run: as §1
Enterovirus [3] = assay: Ratio of the MIC50 of 6-(4-Nitro-phenoxy)-nicotinonitrile compared to compound obtained in the same test for Rhinovirus (RV)-1A; assay type: functional
How it was run: (§2)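 Relative activity was calculated as the MIC50 of the positive control 5-cyano-2-(4-nitrophenoxy)pyridine divided by the MIC50 of the test compound. Both were measured in parallel in the same HeLa CPE test (48/72 h microscopic reading) against RV-1A, RV-2 or coxsackievirus A21.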

Coxsackievirus [4] = assay: Ratio of the MIC50 of 6-(4-Nitro-phenoxy)-nicotinonitrile compared to compound obtained in the same test for coxsackie A21; assay type: functional; how it was run: as §2
Enterovirus [5] = assay: Ratio of the MIC50 of 6-(4-Nitro-phenoxy)-nicotinonitrile compared to compound obtained in the same test for Rhinovirus (RV)-2; assay type: functional; how it was run: as §2
Enterovirus [6] = assay: Lowest concentration to reduce viral effect by 50% or more against Rhinovirus (RV)-1A; assay type: functional; how it was run: as §1
Enterovirus [7] = assay: Compound was evaluated for inhibition of rhinovirus RV-Hanks at a dose of 50 ug/mL by <50%; assay type: functional
Enterovirus [8] = assay: Compound was evaluated for inhibition of rhinovirus RV-Hanks 75%; assay type: functional

| Compound | Toxicity (HeLa) [µM] | MIC50 (Enterovirus [1]) [µM] | MIC50 (Coxsackievirus [2]) [µM] | Relative activity (Enterovirus [3]) | Relative activity (Coxsackievirus [4]) | Relative activity (Enterovirus [5]) | MIC50 (Enterovirus [6]) [µM] | inhibition at 50 µg/mL (Enterovirus [7]) [%] | Inhibition (Enterovirus [8]) [%] |
| --- | --- | --- | --- | --- | --- | --- | --- | --- | --- |
| N#Cc1cc([N+](=O)[O-])ccc1Oc1ccccc1Cl | 45 | 4.5 (≈ 1.24 µg/mL) | 5.7 (≈ 1.57 µg/mL) | 4.6 | 2.38 | 4.6 | 4.5 (≈ 1.24 µg/mL) |  |  |
| N#Cc1ccc(Oc2ccc([N+](=O)[O-])cc2C#N)cc1 | > 38 | 9.4 (≈ 2.49 µg/mL) | 18.9 (≈ 5.01 µg/mL) | 2.2 | 0.33 | 1.1 | 9.4 (≈ 2.49 µg/mL) |  |  |
| N#Cc1ccc(Oc2ccc([N+](=O)[O-])cc2)nc1 |  |  |  |  |  |  |  | 8 | 85 |
| CS(=O)(=O)c1ccc(Oc2ccc(Br)cc2)cc1 | 38 | 1 (≈ 0.327 µg/mL) | 7.6 (≈ 2.49 µg/mL) | 9.8 | 2.5 | 19.7 | 1.9 (≈ 0.622 µg/mL) |  |  |
| CS(=O)(=O)c1ccc(Oc2ccc(Cl)cc2)cc1 | 44 | 4.4 (≈ 1.24 µg/mL) | 2.2 (≈ 0.622 µg/mL) | 11.8 | 11.8 | 5.9 | 4.4 (≈ 1.24 µg/mL) |  |  |
| N#Cc1ccc(Oc2ccc(Cl)c(Cl)c2)nc1 | 377 | 19 (≈ 5.04 µg/mL) | 2 (≈ 0.53 µg/mL) | 4.1 | 13 | 2.7 | 5 (≈ 1.33 µg/mL) |  |  |
| N#Cc1cc([N+](=O)[O-])ccc1Oc1ccc(C(F)(F)F)cc1 | 162 | 1 (≈ 0.308 µg/mL) | 2 (≈ 0.616 µg/mL) | 1.3 | 13 | 13 | 10 (≈ 3.08 µg/mL) |  |  |
| N#Cc1cc([N+](=O)[O-])ccc1Oc1c(Cl)cccc1Cl | > 65 | 0.52 (≈ 0.161 µg/mL) | 16.2 (≈ 5.01 µg/mL) | 5.3 | 0.8 | 25 | 3.9 (≈ 1.21 µg/mL) |  |  |
| CC(=O)c1ccc(Oc2ccc([N+](=O)[O-])cc2C#N)cc1 | > 177 | 11.1 (≈ 3.13 µg/mL) | 3.5 (≈ 0.988 µg/mL) | 0.59 | 0.68 | 1.2 | 22.2 (≈ 6.27 µg/mL) |  |  |
| N#Cc1cc([N+](=O)[O-])ccc1Oc1ccc(Cl)cc1Cl | > 324 | 0.52 (≈ 0.161 µg/mL) | 3.9 (≈ 1.21 µg/mL) | 85.6 | 13.3 | 49.8 | 0.97 (≈ 0.3 µg/mL) |  |  |
| COc1cccc(Oc2ccc([N+](=O)[O-])cc2C#N)c1 | > 185 | 9.3 (≈ 2.51 µg/mL) | 4.6 (≈ 1.24 µg/mL) | 1.1 | 2.8 | 1.4 | 23 (≈ 6.22 µg/mL) |  |  |
| N#Cc1cc([N+](=O)[O-])ccc1Oc1ccc(Br)cc1 | > 313 | 3.8 (≈ 1.21 µg/mL) | 7.8 (≈ 2.49 µg/mL) | 6.8 | 3.3 | 6.8 | 3.8 (≈ 1.21 µg/mL) |  |  |
| Cc1ccc(Oc2ccc(S(C)(=O)=O)cc2)cc1 | 203 | 25.4 (≈ 6.66 µg/mL) | 25.4 (≈ 6.66 µg/mL) | 0.51 | 1 | 1 | 50.8 (≈ 13.3 µg/mL) |  |  |
| N#Cc1cc([N+](=O)[O-])ccc1Oc1cccc(Cl)c1 | > 91 | 0.58 (≈ 0.159 µg/mL) | 1.1 (≈ 0.302 µg/mL) | 23.6 | 11.8 | 44.7 | 1.1 (≈ 0.302 µg/mL) |  |  |
| N#Cc1cc([N+](=O)[O-])ccc1Oc1cc(Cl)ccc1Cl | > 162 | 0.52 (≈ 0.161 µg/mL) | 2 (≈ 0.618 µg/mL) | 50 | 13 | 25 | 0.26 (≈ 0.0804 µg/mL) |  |  |
